The nature of data set [1]: Solubility of the compound at pH 7.4. Type of data set: physicochemical. The following applies: buffer.
Data set [2] concerns Influenza A virus. Description: Antiviral activity against Influenza A virus WSN/1933 (H1N1) infected in human 293T cells after 20 hrs by luciferase reporter gene assay. Type of data set: functional, organism-based. The following applies: A/WSN/1933(H1N1), HEK-293T. The procedure, abridged: (§1)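 293T cells were transfected with an IAV firefly-luciferase minigenome reporter plasmid (1 µg/10^5 cells), cryopreserved 28 h post-transfection, thawed, and seeded at 3×10^4 cells/well. After 20 h they were infected with TPCK-trypsin-activated IAV (MOI 0.1 pfu/cell). Luciferase bioluminescence was read 28 h post-infection after adding Bright-Glo or Dual-Glo substrate.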

Data set [3] can be described thus: Antiviral activity against Measles virus Edmonston infected in african green monkey Vero cells after 20 hrs by luciferase reporter gene assay. It counts as functional, cell-based, Measles virus strain Edmonston. The following applies: Measles morbillivirus. The procedure, abridged: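 Cells seeded at 3×10^4/well and incubated 20 h, then infected with Renilla luciferase-expressing recombinant MeV-Edmonston (recMeV-ren) at MOI 0.2 TCID50/cell. Luciferase substrate added 28 h post-infection; bioluminescence read to quantify reporter expression.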
For orientation: A reporter such as luciferase makes a cellular process visible.

Another data set has as its system Liver. Put plainly: (§2) Half life in human liver S9 fraction. Type of data set: ADME, subcellular. The following applies: s9.
A short description of data set [4]: Half life in hamster liver S9 fraction. It counts as ADME, subcellular. As to conditions: cricetinae.
In data set [5] the test system is Influenza A virus. Put plainly: Antiviral activity against Influenza A virus A/Aichi/1968(H3N2) by firefly luciferase reporter gene assay. It counts as functional, organism-based. In a few lines: as §1
Data set [6] has as its system Respiratory syncytial virus. Description: Antiviral activity against Respiratory syncytial virus by firefly luciferase reporter gene assay. It counts as functional, organism-based. As to conditions: human respiratory syncytial virus.
For data set [7], the system named is Influenza A virus. Put plainly: Antiviral activity against Influenza A virus A/sw/Texas/2009(H1N1) virus by firefly luciferase reporter gene assay. It counts as functional, organism-based. In a few lines:
as §1

Data set [8] in a line: as §2. The following applies: liver S9 fraction. Type of data set: ADME, subcellular.

This is an account of results in ChEMBL document CHEMBL2406922, “Synthesis and Metabolic Studies of Host Directed Inhibitors for Anti Viral Therapy” (ACS Med Chem Lett, 2013).

In [1], `CN(Cc1nc(-c2ccccc2)c(-c2ccccc2)n1C)c1ccccc1C(=O)O` had a solubility of more than 300 µg/mL. In addition, the EC50 (in the data set on Influenza A virus [2]; in [3]) was 3 µM each time.
Turning to `O=C(O)Cn1c(-c2csc(NC(=O)c3c(F)cccc3F)n2)nc2ccccc21`, the EC50 (in the data set with Influenza A virus [2]; in data set [3]) was more than 10 µM throughout.
With `CN(Cc1nc(-c2ccccc2)c(-c2ccccc2)n1C)c1ccc(O)cc1`, the half-maximal effective concentration (EC50) (with Influenza A virus [2]; in [3]) was 10 µM in each case.
For the compound `CCOC(=O)Cn1c(-c2ncsc2NC(=O)c2c(F)cccc2F)nc2ccccc21`, the EC50 (in the data set with Influenza A virus [2]; in data set [3]) was 10 µM each time.
For `Cn1c(S(=O)(=O)Cc2ccncc2)nc(-c2ccccc2)c1-c1ccccc1`, the EC50 (in the data set with Influenza A virus [2]; in data set [3]) was more than 10 µM each time.
In the case of `Cn1c(S(=O)(=O)C(F)(F)c2ccccc2)nc(-c2ccccc2)c1-c1ccccc1`, the EC50 (in the data set on Influenza A virus [2]; in [3]) was more than 10 µM in each case.
As to `CCn1c(S(=O)(=O)Cc2ccccc2)nc(-c2ccccc2)c1-c1ccccc1`, the 50% effective concentration (EC50) in the data set on Influenza A virus [2] was 2 µM; in [3], 1 µM.
`CN(Cc1nc(-c2ccccc2)c(-c2ccccc2)n1C)c1ccccc1` came in with a solubility in data set [1] of less than 15 µg/mL. For the same compound, the concentration for a half-maximal effect (EC50) in the data set on Influenza A virus [2] amounted to 0.88 µM; in [3], 0.91 µM. In addition, the t1/2 in the data set on Liver is 165 min. Besides, the half-life in [4] is less than 5 min.
Take `CC(C)n1c(-c2csc(NC(=O)c3c(F)cccc3F)n2)nc2ccccc21`: the results for the EC50 (with Influenza A virus [2]; in data set [3]) were 4 µM and 10 µM, respectively.
On to `CN(Cc1nc(-c2ccccc2)c(-c2ccccc2)n1C)c1ccccn1`, for which the concentration for a half-maximal effect (EC50) (in the data set with Influenza A virus [2]; in [3]) was 10 µM each time.
As for `O=S(=O)(Cc1ccccc1)c1nc(-c2ccccc2)c(-c2ccccc2)[nH]1`, the 50% effective concentration (EC50) (with Influenza A virus [2]; in data set [3]) was more than 10 µM in each case. The t1/2 with Liver is 14 min. The half-life in data set [4] was less than 2.5 min.
Take `Cn1c(C(=O)Cc2ccccc2)nc(-c2ccccc2)c1-c1ccccc1`: the results for the EC50 (in the data set on Influenza A virus [2]; in data set [3]) were 10 µM and more than 10 µM, respectively. The t1/2 with Liver is reported as more than 90 min. In data set [4], this compound displayed a half-life of 5 min.
Consider `Cn1c(C(=O)Nc2ccccc2[N+](=O)[O-])nc(-c2ccccc2)c1-c1ccccc1`, for which the EC50 was determined as 6 µM in the data set with Influenza A virus [2] and 9 µM in data set [3].
As for `C#CCn1c([S+](=O)([O-])Cc2ccc(F)cc2)nc(-c2ccccc2)c1-c1ccccc1`, the EC50 was found to be 0.92 µM in the data set on Influenza A virus [5]; 0.5 µM in the data set on Influenza A virus [2]; 0.45 µM in data set [6]; 0.2 µM in the data set with Influenza A virus [7]; 0.74 µM in data set [3]. This compound had a t1/2 in the data set on Liver of 19 min. In data set [4], this compound registered a half-life of less than 2.5 min.
For the compound `O=C(Nc1nonc1-c1nc2ccccc2[nH]1)c1ccccc1F`, the half-maximal effective concentration (EC50) (in the data set on Influenza A virus [2]; in data set [3]) was more than 10 µM each time.
For the compound `Cn1c(S(=O)(=O)Cc2ccccc2)nc(-c2ccccc2)c1-c1ccccc1`, the results for the EC50 (in the data set with Influenza A virus [2]; in [3]) were 0.3 µM and 4 µM, respectively. The half-life in data set [8] is 2 min; in data set [4], less than 2.5 min.
Turning to `Nc1ccc(C(=O)Cn2c(-c3nonc3NC(=O)c3ccccc3F)nc3ccccc32)cc1`, the EC50 in the data set on Influenza A virus [2] was found to be 0.7 µM; in data set [3] it was 0.4 µM.
For the compound `Cn1c(S(=O)(=O)C(F)(F)c2ccc(F)cc2)nc(-c2ccc(F)cc2)c1-c1ccc(F)cc1`, the concentration for a half-maximal effect (EC50) (with Influenza A virus [2]; in [3]) was more than 10 µM each time. In addition, in the data set with Liver, the t1/2 is recorded as more than 90 min. The same compound returned a half-life in data set [4] of 54 min.
As for `O=S(=O)(Cc1ccccc1)c1nc(-c2ccccc2)c(-c2ccccc2)n1Cc1ccccc1`, the concentration for a half-maximal effect (EC50) in the data set on Influenza A virus [2] was 10 µM; in data set [3], more than 10 µM.
Take `Cn1c(S(=O)(=O)Cc2cccnc2)nc(-c2ccccc2)c1-c1ccccc1`: the EC50 with Influenza A virus [2] is more than 10 µM; in [3] it was 9 µM.
The corresponding values for `Cn1c(S(=O)(=O)Cc2ccc(F)cc2)nc(-c2ccc(F)cc2)c1-c1cccnc1` are more than 10 µM and more than 10 µM.
The corresponding values for `Cn1cc(NC(=O)c2ccccc2F)c(-c2nc3ccccc3[nH]2)n1` are more than 10 µM and more than 10 µM.
The corresponding values for `C=CCn1c(S(=O)(=O)Cc2ccc(F)cc2)nc(-c2ccccc2)c1-c1ccccc1` are 4.2 µM and 4.6 µM.
For the compound `Cn1c(SCc2ccccc2)nc(-c2ccccc2)c1-c1ccccc1`, the EC50 worked out at 0.4 µM in the data set with Influenza A virus [2] and 6 µM in data set [3]. This compound also gave a t1/2 in the data set on Liver of 15 min. Moreover, in [4], the half-life was found to be 3 min.
Turning to `Cn1c(CN(Cc2ccccc2)c2ccccc2)nc(-c2ccccc2)c1-c1ccccc1`, the concentration for a half-maximal effect (EC50) (in the data set on Influenza A virus [2]; in [3]) was more than 10 µM throughout.
`Cn1c(S(=O)(=O)Cc2ccc(F)cc2)nc(-c2ccc(F)cc2)c1-c1ccc(F)cc1`: the EC50 (with Influenza A virus [2]; in data set [3]) was more than 10 µM throughout. The t1/2 in the data set on Liver is listed as less than 2.5 min. Further, the half-life in [4] is less than 2.5 min.
For `Cn1c(S(=O)(=O)Nc2ccccc2)nc(-c2ccccc2)c1-c1ccccc1`, the EC50 (in the data set on Influenza A virus [2]; in data set [3]) was more than 10 µM each time. In the data set on Liver, this compound displayed a t1/2 of 27 min. In addition, the half-life in data set [4] was less than 2.5 min.
For the compound `Cn1c(C(O)Cc2ccccc2)nc(-c2ccccc2)c1-c1ccccc1` (stereo unspecified), the 50% effective concentration (EC50) (in the data set on Influenza A virus [2]; in [3]) was more than 10 µM in each case.
Regarding `Nc1ccc(C(=O)Cn2c(-c3nccnc3NC(=O)c3ccccc3)nc3ccccc32)cc1`, the EC50 (with Influenza A virus [2]; in data set [3]) was more than 10 µM throughout.
`CCOC(=O)Cn1c(-c2nonc2NC(=O)c2ccccc2F)nc2ccccc21`: the EC50 in the data set with Influenza A virus [5] came to 0.05 µM; in the data set with Influenza A virus [2] it was 0.012 µM; in data set [6] it was 0.14 µM; with Influenza A virus [7], 0.1 µM; in data set [3], 0.023 µM.
Turning to `Cn1c(C(=O)Nc2ccccc2F)nc(-c2ccccc2)c1-c1ccccc1`, the values for the EC50 (in the data set with Influenza A virus [2]; in [3]) were 10 µM and 9 µM, respectively.
The corresponding values for `CCN(Cc1nc(-c2ccccc2)c(-c2ccccc2)n1C)c1ccccc1` are 10 µM and 10 µM.
Take `COc1ccc(-n2c(SC(C)C(=O)Nc3ccc(C)cc3Cl)nc3ccccc32)cc1` (stereo unspecified): the values for the half-maximal effective concentration (EC50) (in data set [6]; in the data set with Influenza A virus [7]) were 0.07 µM and 0.04 µM, respectively.
As for `Cn1c(S(=O)(=O)Cc2ccc(F)cc2)nc(-c2ccc(F)cc2)c1-c1ccncc1`, the concentration for a half-maximal effect (EC50) (in the data set on Influenza A virus [2]; in data set [3]) was more than 10 µM throughout.
As to `Cn1c(CCc2ccccc2)nc(-c2ccccc2)c1-c1ccccc1`, the EC50 in the data set with Influenza A virus [2] amounted to 10 µM; in [3] it was 6 µM.

What is called solubility is how much of the substance goes into solution per volume. A word on the EC50: it is the midpoint of the concentration-response curve. A word on the half-life: it is how long it takes for the measured level to halve.
